How the values were obtained:
[1] = molecular target: T1, Prostaglandin E2 receptor EP3 subtype (Homo sapiens, UniProt P43115); assay: Displacement of [3H]PGE2 from human EP3 receptor in buffer
T1 sequence (P43115 whole entry): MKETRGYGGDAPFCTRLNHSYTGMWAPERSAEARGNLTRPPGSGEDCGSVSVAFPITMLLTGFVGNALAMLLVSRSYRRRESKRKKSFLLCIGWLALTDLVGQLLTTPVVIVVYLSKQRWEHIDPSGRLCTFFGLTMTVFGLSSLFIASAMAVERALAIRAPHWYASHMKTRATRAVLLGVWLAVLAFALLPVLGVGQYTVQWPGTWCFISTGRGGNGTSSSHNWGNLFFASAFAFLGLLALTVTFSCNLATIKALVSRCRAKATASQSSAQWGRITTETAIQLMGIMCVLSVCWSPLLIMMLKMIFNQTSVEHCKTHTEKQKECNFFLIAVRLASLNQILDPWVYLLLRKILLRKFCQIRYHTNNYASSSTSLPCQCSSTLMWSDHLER

[2] = molecular target: T1, Prostaglandin E2 receptor EP3 subtype; assay: Displacement of [3H]PGE2 from human EP3 receptor in presence of 10% human serum
[3] = Metabolic stability in human liver microsomes assessed as parent compound remaining after 30 mins; assay type: ADME, Microsome; conditions: read-out: Stability
Summary of the method: (§1)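 Compounds incubated with liver microsomes from human, rat, mouse, dog or monkey. Read-out is percent parent compound remaining at 30 min of incubation.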

[4] = Metabolic stability in rat liver microsomes assessed as parent compound remaining after 30 mins; assay type: ADME, Microsome; conditions: read-out: Stability; summary of the method: as §1
[5] = Metabolic stability in mouse liver microsomes assessed as parent compound remaining after 30 mins; assay type: ADME, Microsome; conditions: read-out: Stability; summary of the method: as §1
Rattus norvegicus = species: Rattus norvegicus; assay: Antithrombotic activity in rat assessed as platelet aggregation; assay type: functional
Summary of the method: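 Functional EP3 antagonism measured in a rat platelet aggregation assay. Values reported as EC50 in nM.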

Cytochrome P450 3A4 [6] = molecular target: T2, Cytochrome P450 3A4 (Homo sapiens, UniProt P08684); assay: Inhibition of human CYP3A4 using 7-benzyloxy-4-trifluoromethylcoumarin as substrate; assay type: ADME
Summary of the method: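 Inhibition of human CYP3A4 with 7-benzyloxy-4-trifluoromethylcoumarin (BFC) as substrate. Values given as IC50.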

[7] = Metabolic stability in dog liver microsomes assessed as parent compound remaining after 30 mins; assay type: ADME, Canis lupus familiaris, Microsome; conditions: read-out: Stability; summary of the method: as §1
[8] = molecular target: T1, Prostaglandin E2 receptor EP3 subtype; assay: Partial displacement of [3H]PGE2 from human EP3 receptor in presence of 10% human serum
[9] = assessed as parent compound remaining after 30 mins; conditions: read-out: Stability
[10] = Metabolic stability in monkey liver microsomes assessed as parent compound remaining after 30 mins; assay type: ADME, Macaca mulatta, Microsome; conditions: rhesus monkey, read-out: Stability; summary of the method: as §1
[11] = molecular target: Prostaglandin E2 receptor EP2 subtype (Homo sapiens, UniProt P43116); assay: Binding affinity to human EP2 receptor by radioligand displacement assay
Summary of the method: (§2)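 Radioligand displacement assays on a human prostanoid receptor panel (EP2, EP4, FP, IP). IC50 values reported in µM.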

[12] = molecular target: Prostaglandin E2 receptor EP4 subtype (Homo sapiens, UniProt P35408); assay: Binding affinity to human EP4 receptor by radioligand displacement assay; summary of the method: as §2
[13] = molecular target: Prostaglandin F2-alpha receptor (Homo sapiens, UniProt P43088); assay: Binding affinity to human FP receptor by radioligand displacement assay; summary of the method: as §2
Prostacyclin receptor = Prostacyclin receptor (Homo sapiens, UniProt P43119); assay: Binding affinity to human IP receptor by radioligand displacement assay; summary of the method: as §2
Cytochrome P450 3A4 [14] = molecular target: T2, Cytochrome P450 3A4; assay: Inhibition of human CYP3A4 using dibenzylfluorescein as substrate; assay type: ADME
Summary of the method: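 Inhibition of human CYP3A4 with dibenzylfluorescein (DBF) as substrate. Values given as IC50.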

Cytochrome P450 2C9 = Cytochrome P450 2C9 (Homo sapiens, UniProt P11712); assay: Inhibition of human CYP2C9; assay type: ADME
Cytochrome P450 1A2 = molecular target: T3, Cytochrome P450 1A2 (Homo sapiens, UniProt P05177); assay: Inhibition of human CYP1A2; assay type: ADME
T3 sequence (P05177 whole entry): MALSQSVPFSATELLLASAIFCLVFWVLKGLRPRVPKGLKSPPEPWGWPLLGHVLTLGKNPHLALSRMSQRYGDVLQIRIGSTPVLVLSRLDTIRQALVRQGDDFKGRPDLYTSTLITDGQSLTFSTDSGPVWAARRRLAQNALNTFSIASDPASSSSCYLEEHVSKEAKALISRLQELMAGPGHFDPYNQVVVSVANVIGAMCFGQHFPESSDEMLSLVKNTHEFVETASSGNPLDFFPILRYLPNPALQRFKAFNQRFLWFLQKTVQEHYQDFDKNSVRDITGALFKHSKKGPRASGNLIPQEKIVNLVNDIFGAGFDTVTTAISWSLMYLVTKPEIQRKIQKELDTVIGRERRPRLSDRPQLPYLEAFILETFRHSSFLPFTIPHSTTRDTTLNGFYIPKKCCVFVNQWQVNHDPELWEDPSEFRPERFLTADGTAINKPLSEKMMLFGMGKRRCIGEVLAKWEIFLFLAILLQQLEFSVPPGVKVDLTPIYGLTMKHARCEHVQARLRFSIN

Cytochrome P450 2D6 = Cytochrome P450 2D6 (Homo sapiens, UniProt P10635); assay: Inhibition of human CYP2D6; assay type: ADME
[15] = Half life in rat at 6 mg/kg, iv; assay type: ADME, organism-based; parameters: dose 6 mg/kg, route intravenous; conditions: in vivo
Summary of the method: (§3)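 Single iv dose of 6 mg/kg given to mouse and to rat. Half-life in hours derived from the plasma pharmacokinetic parameters, alongside predicted clearance and steady-state volume of distribution.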

[16] = Half life in mouse at 6 mg/kg, iv; assay type: ADME, organism-based; parameters: dose 6 mg/kg, route intravenous; conditions: in vivo; summary of the method: as §3

Chain of Cytochrome P450 2C9 (P11712 whole entry): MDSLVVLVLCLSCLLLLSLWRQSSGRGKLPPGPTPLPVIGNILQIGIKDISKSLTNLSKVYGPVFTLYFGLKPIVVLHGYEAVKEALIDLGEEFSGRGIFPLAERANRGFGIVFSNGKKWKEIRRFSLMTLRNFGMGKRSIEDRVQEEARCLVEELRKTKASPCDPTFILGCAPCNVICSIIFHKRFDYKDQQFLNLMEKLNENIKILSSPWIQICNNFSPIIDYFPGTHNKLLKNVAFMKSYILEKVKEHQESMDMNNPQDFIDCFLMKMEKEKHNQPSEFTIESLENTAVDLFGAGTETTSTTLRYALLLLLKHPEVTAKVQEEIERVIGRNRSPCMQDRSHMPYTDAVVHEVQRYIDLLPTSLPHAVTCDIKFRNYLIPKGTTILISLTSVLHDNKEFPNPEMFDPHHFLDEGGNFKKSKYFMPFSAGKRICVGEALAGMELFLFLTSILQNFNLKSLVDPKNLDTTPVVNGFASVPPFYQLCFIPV
Chain of Prostacyclin receptor (P43119 whole entry): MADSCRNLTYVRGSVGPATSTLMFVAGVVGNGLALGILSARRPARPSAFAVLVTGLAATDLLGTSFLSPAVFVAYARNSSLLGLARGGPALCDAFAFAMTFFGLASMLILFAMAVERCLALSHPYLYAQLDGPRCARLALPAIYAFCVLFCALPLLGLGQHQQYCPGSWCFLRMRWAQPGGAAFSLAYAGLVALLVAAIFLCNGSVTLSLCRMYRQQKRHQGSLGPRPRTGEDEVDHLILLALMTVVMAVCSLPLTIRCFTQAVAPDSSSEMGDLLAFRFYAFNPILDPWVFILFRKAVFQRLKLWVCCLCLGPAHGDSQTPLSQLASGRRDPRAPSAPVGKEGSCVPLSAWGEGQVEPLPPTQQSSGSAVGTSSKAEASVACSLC
Chain of Prostaglandin E2 receptor EP4 subtype (P35408 whole entry): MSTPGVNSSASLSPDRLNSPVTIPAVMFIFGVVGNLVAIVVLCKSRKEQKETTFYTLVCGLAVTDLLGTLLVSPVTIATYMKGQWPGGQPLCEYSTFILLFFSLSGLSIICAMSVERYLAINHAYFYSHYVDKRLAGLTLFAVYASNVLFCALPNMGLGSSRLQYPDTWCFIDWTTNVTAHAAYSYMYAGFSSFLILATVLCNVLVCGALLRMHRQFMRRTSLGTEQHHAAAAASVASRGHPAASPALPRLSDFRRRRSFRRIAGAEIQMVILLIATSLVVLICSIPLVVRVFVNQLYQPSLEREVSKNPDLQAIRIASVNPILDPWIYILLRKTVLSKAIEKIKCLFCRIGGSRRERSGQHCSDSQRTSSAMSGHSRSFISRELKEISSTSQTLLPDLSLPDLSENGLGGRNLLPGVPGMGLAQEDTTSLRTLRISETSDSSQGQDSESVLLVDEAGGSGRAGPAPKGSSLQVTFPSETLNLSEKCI
Chain of Cytochrome P450 2D6 (P10635 whole entry): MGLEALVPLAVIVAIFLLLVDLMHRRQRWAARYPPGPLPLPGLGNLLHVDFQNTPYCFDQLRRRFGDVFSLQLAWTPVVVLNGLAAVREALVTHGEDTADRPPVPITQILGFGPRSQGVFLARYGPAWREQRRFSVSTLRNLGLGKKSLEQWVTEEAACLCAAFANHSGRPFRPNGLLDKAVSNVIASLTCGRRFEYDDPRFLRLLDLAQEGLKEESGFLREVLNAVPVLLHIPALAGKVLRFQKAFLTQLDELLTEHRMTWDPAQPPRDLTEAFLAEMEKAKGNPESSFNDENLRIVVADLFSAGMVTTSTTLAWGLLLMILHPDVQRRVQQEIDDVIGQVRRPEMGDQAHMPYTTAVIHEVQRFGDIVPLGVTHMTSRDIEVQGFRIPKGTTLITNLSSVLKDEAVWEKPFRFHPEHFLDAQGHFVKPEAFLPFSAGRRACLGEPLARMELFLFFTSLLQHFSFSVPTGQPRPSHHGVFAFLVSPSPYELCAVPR
Chain of Prostaglandin F2-alpha receptor (P43088 whole entry): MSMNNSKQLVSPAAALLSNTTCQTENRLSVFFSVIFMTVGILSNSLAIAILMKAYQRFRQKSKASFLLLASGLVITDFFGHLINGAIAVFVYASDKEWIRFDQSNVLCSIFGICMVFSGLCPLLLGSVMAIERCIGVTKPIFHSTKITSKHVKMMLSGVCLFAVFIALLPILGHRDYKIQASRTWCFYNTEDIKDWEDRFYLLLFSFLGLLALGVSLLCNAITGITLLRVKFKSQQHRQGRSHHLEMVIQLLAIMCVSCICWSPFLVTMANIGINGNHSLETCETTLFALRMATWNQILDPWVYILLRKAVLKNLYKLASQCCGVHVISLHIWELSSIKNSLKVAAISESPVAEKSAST
Chain of Prostaglandin E2 receptor EP2 subtype (P43116 whole entry): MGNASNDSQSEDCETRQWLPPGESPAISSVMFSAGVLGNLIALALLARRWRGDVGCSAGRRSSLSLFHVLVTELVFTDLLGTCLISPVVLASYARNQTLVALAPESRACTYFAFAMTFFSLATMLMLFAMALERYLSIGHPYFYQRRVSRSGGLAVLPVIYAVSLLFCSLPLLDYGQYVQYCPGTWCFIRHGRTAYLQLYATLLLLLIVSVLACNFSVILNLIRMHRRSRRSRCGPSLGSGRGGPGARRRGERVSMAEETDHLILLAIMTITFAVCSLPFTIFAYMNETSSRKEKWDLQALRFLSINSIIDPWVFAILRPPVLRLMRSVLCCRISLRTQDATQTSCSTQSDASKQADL
T2 sequence (P08684 whole entry): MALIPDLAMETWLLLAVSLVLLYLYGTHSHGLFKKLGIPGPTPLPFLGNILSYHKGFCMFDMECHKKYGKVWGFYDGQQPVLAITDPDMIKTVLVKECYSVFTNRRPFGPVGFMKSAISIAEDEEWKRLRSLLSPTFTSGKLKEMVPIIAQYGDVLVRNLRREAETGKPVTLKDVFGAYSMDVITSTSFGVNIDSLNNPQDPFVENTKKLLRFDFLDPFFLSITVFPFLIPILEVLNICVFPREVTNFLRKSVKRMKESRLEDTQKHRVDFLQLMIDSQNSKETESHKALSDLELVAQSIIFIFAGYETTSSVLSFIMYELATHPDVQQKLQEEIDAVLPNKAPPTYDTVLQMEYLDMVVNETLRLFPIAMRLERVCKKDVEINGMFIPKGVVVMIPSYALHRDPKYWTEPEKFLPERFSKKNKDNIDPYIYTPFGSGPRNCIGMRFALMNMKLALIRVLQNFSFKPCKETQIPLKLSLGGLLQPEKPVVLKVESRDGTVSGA

SMILES | IC50 [1] | IC50 [2] | remaining at 0.5 h [3] | remaining at 0.5 h [4] | remaining at 0.5 h [5] | IC50 (Rattus norvegicus) | inhibition (INH) (Cytochrome P450 3A4 [6]) | other results
O=C(/C=C/c1cccc2c1N(Cc1ccc(Cl)cc1Cl)C(=O)C2(F)F)NS(=O)(=O)c1ccc(F)c(F)c1 | 0.2 nM | 6.5 nM | 74.4% | 80.1% | 71% | > 800 nM | Active | –
O=C(/C=C/c1cccc2c1N(Cc1ccc3ccccc3c1)C(=O)C2)NS(=O)(=O)c1cc(Cl)c(Cl)s1 | 1.3 nM | 5.4 nM | 105% | 32.9% | 63.8% | – | – | remaining at 0.5 h [7]: 79.5%; EC50 (Rattus norvegicus): 27 nM
O=C(/C=C/c1cccc2c1N(Cc1ccc(Cl)cc1Cl)C(=O)C2(F)F)NS(=O)(=O)c1ccc(Cl)c(Cl)c1 | 0.2 nM | 5.5 nM | 73.1% | 70.4% | 82.8% | > 800 nM | Active | –
O=C(/C=C/c1cccc2c1N(Cc1ccc(Cl)cc1Cl)C(=O)C2(F)F)NS(=O)(=O)c1cccc(Cl)c1 | 0.2 nM | 7.7 nM | 66.6% | 62.2% | 31.2% | > 800 nM | Active | –
O=C(/C=C/c1cccc2c1N(Cc1ccc(F)c(F)c1)C(=O)C2(CO)CO)NS(=O)(=O)c1ccc(F)c(F)c1 | 45.4 nM | – | – | – | – | – | – | IC50 [8]: Active
O=C(/C=C/c1cccc2c1N(Cc1ccc(Cl)cc1Cl)C(=O)C21OCCO1)NS(=O)(=O)c1cc(Cl)c(Cl)s1 | 3.8 nM | – | – | – | – | – | – | IC50 [8]: Active; remaining at 0.5 h [9]: 28.4%
O=C(/C=C/c1cccc2c1N(Cc1ccc3ccccc3c1)C(=O)C21OCCO1)NS(=O)(=O)c1cccs1 | 13 nM | 679 nM | – | – | – | – | – | remaining at 0.5 h [9]: 37.8%
O=C(/C=C/c1cccc2c1N(Cc1ccc3ccccc3c1)C(=O)C2(F)F)NS(=O)(=O)c1cccs1 | 202 nM | – | – | – | – | > 800 nM | Active | IC50 [8]: Active
O=C(/C=C/c1cccc2c1N(Cc1ccc3ccccc3c1)C(=O)C2(F)F)NS(=O)(=O)c1ccc(Cl)c(Cl)c1 | 0.3 nM | 4.5 nM | 79.4% | 62.1% | 41.3% | > 800 nM | Active | –
CC1C(=O)N(Cc2ccc3ccccc3c2)c2c(/C=C/C(=O)NS(=O)(=O)c3cccs3)cccc21 (centres undefined) | 3.5 nM | 96.5 nM | 43.5% | 48% | 32.6% | – | – | remaining at 0.5 h [7]: 81.8%; remaining at 0.5 h [10]: 35.3%
CC1C(=O)N(Cc2ccc3ccccc3c2)c2c(/C=C/C(=O)NS(=O)(=O)c3cc(Cl)c(Cl)s3)cccc21 (centres undefined) | 4.4 nM | 3.2 nM | 48.2% | 8% | 67.7% | – | – | remaining at 0.5 h [7]: 67.7%; EC50 (Rattus norvegicus): 2 nM
O=C(/C=C/c1cccc2c1N(Cc1ccc(Cl)cc1Cl)C(=O)C2(F)F)NS(=O)(=O)c1cc(Cl)c(Cl)s1 | 3.8 nM | 64 nM | 94.4% | 94.8% | 100% | > 800 nM | Active | remaining at 0.5 h [7]: 83.3%; remaining at 0.5 h [10]: 67.3%
O=C(/C=C/c1cccc2c1N(Cc1ccc(Cl)cc1Cl)C(=O)C2(F)F)NS(=O)(=O)c1cccs1 | 237 nM | – | – | – | – | > 800 nM | Active | IC50 [8]: Active
O=C(/C=C/c1cccc2c1N(Cc1ccc(Cl)cc1Cl)C(=O)C2(F)F)NS(=O)(=O)c1cc(F)c(F)cc1F | 0.2 nM | 5.6 nM | 74.6% | 77.4% | 60.6% | > 800 nM | Active | –
O=C(/C=C/c1cccc2c1N(Cc1ccc(Cl)cc1Cl)C(=O)C2)NS(=O)(=O)c1cc(Cl)c(Cl)s1 | 2.9 nM | 92.8 nM | 76.8% | 46.3% | 56.8% | – | – | remaining at 0.5 h [10]: 76.9%
O=C(/C=C/c1cccc2c1N(Cc1ccc(Cl)cc1Cl)C(=O)C2)NS(=O)(=O)c1cccs1 | 56 nM | – | – | – | – | – | – | IC50 [8]: Active
O=C(/C=C/c1cccc2c1N(Cc1ccc3ccccc3c1)C(=O)C2O)NS(=O)(=O)c1cc(F)c(F)cc1F (centres undefined) | 0.6 nM | 9.4 nM | 95.6% | 99.7% | 73.5% | – | Not Active | EC50 (Rattus norvegicus): 69 nM; IC50 [11]: > 20000 nM; IC50 [12]: 8700 nM; IC50 [13]: > 20000 nM; IC50 (Prostacyclin receptor): > 20000 nM; inhibition (INH) (Cytochrome P450 3A4 [14]): Active; inhibition (INH) (Cytochrome P450 2C9): Active; inhibition (INH) (Cytochrome P450 1A2): Not Active; inhibition (INH) (Cytochrome P450 2D6): Not Active
O=C(/C=C/c1cccc2c1N(Cc1ccc3ccccc3c1)C(=O)C2(F)F)NS(=O)(=O)c1cc(Cl)c(Cl)s1 | 11.6 nM | 20.8 nM | 79.3% | 71.8% | 80.7% | > 800 nM | Active | –
O=C(/C=C/c1cccc2c1N(Cc1ccc3ccccc3c1)C(=O)C2(F)F)NS(=O)(=O)c1cc(F)c(F)cc1F | 0.3 nM | 9.3 nM | 68.8% | 54.2% | 47.9% | > 800 nM | Active | –
O=C(/C=C/c1cccc2c1N(Cc1ccc3ccccc3c1)C(=O)C2O)NS(=O)(=O)c1ccc(F)cc1 (centres undefined) | 0.9 nM | 19.4 nM | 97.7% | 103% | 83.4% | – | Not Active | EC50 (Rattus norvegicus): 63 nM; IC50 [11]: > 20000 nM; IC50 [12]: 15100 nM; IC50 [13]: > 20000 nM; IC50 (Prostacyclin receptor): > 20000 nM; inhibition (INH) (Cytochrome P450 3A4 [14]): Active; inhibition (INH) (Cytochrome P450 2C9): Active; inhibition (INH) (Cytochrome P450 1A2): Not Active; inhibition (INH) (Cytochrome P450 2D6): Not Active; half-life [15]: 1.75 h; half-life [16]: 2.1 h
O=C(/C=C/c1cccc2c1N(Cc1ccc3ccccc3c1)C(=O)C2O)NS(=O)(=O)c1ccc(F)c(F)c1 (centres undefined) | 1.6 nM | 7.6 nM | 89.3% | 87.9% | 72.7% | – | Not Active | EC50 (Rattus norvegicus): 87 nM; IC50 [11]: > 20000 nM; IC50 [12]: 2300 nM; IC50 [13]: > 20000 nM; IC50 (Prostacyclin receptor): > 20000 nM; inhibition (INH) (Cytochrome P450 3A4 [14]): Active; inhibition (INH) (Cytochrome P450 2C9): Active; inhibition (INH) (Cytochrome P450 1A2): Not Active; inhibition (INH) (Cytochrome P450 2D6): Not Active
O=C(/C=C/c1cccc2c1N(Cc1ccc3ccccc3c1)C(=O)C2(F)F)NS(=O)(=O)c1ccc(F)c(F)c1 | 0.2 nM | 5 nM | 68.1% | 45% | 47.1% | > 800 nM | Active | –
O=C(/C=C/c1cccc2c1N(Cc1ccc3ccccc3c1)C(=O)C2(F)F)NS(=O)(=O)c1cccc(Cl)c1 | 0.1 nM | 1.9 nM | 64.5% | 21% | 21.6% | > 800 nM | Active | –
